In the EternaBench riboswitch data:

System: MS2 coat protein
Assay: apparent Kd, MS2 coat protein; higher = weaker binding; RNA-MaP array; FMN 200 µM where present
Summary of the method: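 The apparent Kd is reported as the median of filtered per-cluster binding-curve fits. To get these curves, designs transcribed by stalled E. coli RNA polymerase on Illumina sequencing-chip clusters were titrated with SNAP-549-labelled MS2 coat protein from 0.7 or 1.5 nM, doubling to 3 µM. Titrations were run without and then with constant ligand in 100 mM Tris-HCl pH 7.5, 80 mM KCl, 4 mM MgCl2, BSA, DTT, yeast tRNA and Tween-20, and green signal was normalised to red-channel RNA signal and control-cluster median Fmax.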

[1] = designed as: OFF switch for flavin mononucleotide, no ligand
[2] = ligand present: flavin mononucleotide, designed as: OFF switch for flavin mononucleotide
[3] = designed as: ON switch for flavin mononucleotide, no ligand
[4] = ligand present: flavin mononucleotide, designed as: ON switch for flavin mononucleotide

Sequence | apparent Kd [1] [nM] | apparent Kd [2] [nM] | apparent Kd [3] [nM] | apparent Kd [4] [nM]
CAGGUCUGAGGAUAUCCAUCUUCAUACAUGAGGAUCACCCAUGUUUACCUUUGGGUUUUUGGAGAAGGCAGUUUUU | 188 | 243 | – | –
CCGGCUUAGGAGGAUAUAGGAGUCGAUAGACACCUAGAAGGCCUAACAUGAGGAUCACCCAUGUGUCCUACCGG | 17.8 | 61.5 | – | –
AUAUUGUGAGGAUAUCAGGUGUGCUAGCGUACUGGUACAUCUGAGAAGGCACAUGAGGAUCACCCAUGUUUCUU | 15.6 | 39.6 | – | –
UCUGGUCGAGGAUAUACAAUCGUGCUUCGGCACGUAAGAUCACAUGAGGAUCACCCAUGUAGAAGGUGACCAGA | 27.1 | 131 | – | –
CUAAAUCAUGUAGGAUAUGGAUGGCGAAGCUACCCAGAAGGACAUGAGGAUCACCCAUGUCAGAACGUCUGCGUUCAGACGUUG | 35.7 | 217 | – | –
CGCUCACAUGAGGAUCACCCAUGUCCUAGGAGGUCAGGAUAUAGCCCGCAUCCGCUGCGGCUAGAAGGGACAGCUG | – | – | 203 | 68.6
UCGAUGCUAGGAUAUACUUAUAAAACCACUGUAGAGUCCUCACAUGAGGAUCACCCAUGUAGAAGGAGCAUCUA | 25.9 | 46.4 | – | –
UGCACAUGAGGAUCACCCAUGUAUUGUUCGGUUAAUAGAAGUGAGGAUAUGCAUAAAAUAAGGUAGCAGAAGGCACAGGAUUCA | – | – | 23.9 | 25.4
AGGAUACACCAGAAGGACAUGAGGAUCACCCAUGUAGGAUAUGGGUACGCCGACAUUAGUCUGCUCUCGGUAGACUUUCCUGAU | – | – | 75.1 | 10.4
GGAGCCCAGUCAGGAUAUGUAACGCUAAGGCUGUUACAUGAGGAUCACCCAUGUUUCACCGUGAAACAGAAGGGACAAUUGGCG | – | – | 500 | 147
CUUUUGUGAGGAUAUCAGUAGUAUAAAAAUAAAAUUACUACUGAGAAGGCACAUGAGGAUCACCCAUGUUCCUC | 39 | 226 | – | –
AAUUCGGCAGGAUAUACAUGAGGAUCACCCAUGUAAAUUUUUCGUUUAACUUGAAUGUGUAGAAGGGCCAUUUA | – | 22.6 | – | –
CCCAGAGCGUAAGGAUAUACAUGAGGAUCACCCAUGUCUACAAUAAUAGUACUAUAUGAAGUCGUGUAGAAGGUACGCGCAGGU | 41.2 | 119 | – | –
GUCAGCUCGUGAGGAUAUACAACACAGCUUCGGCAGUGUAUUAAGAUCACAUGAGGAUCACCCAUGUAGAAGGCACGAGCUGAU | 13.1 | 209 | – | –
UCAAGUAUGUAGGAUAUCGAUGUCCUUGGACAUCGAGAAGGACGUACAUGAGGAUCACCCAUGUAACUUGCAUG | 219 | 278 | – | –
AUCAGCUCGUCAGGAUAUACGUCACUGCGUCAGCAGUGUGGUAAGAUCACAUGAGGAUCACCCAUGUAGAAGGGACGAGUUGAU | 13.6 | 310 | – | –
UAUAUAUAGUAAGGAUAUGUAUAUAUGUUAUAAACAGAAGGUACUGACAUGAGGAUCACCCAUGUUUUAGUGUGGGCAUGUAGA | 66.2 | 96 | – | –
AGCUAGUCAGGAUAUGCGAACAUGUCAAAAGACGUGAAGGGACAUGAGGAUCACCCAUGUAGAAGGGACUAGCA | 31.8 | 35.9 | – | –
GGAUAGGACAGAGGAUAUACCGAUAGGAGAUACUAUCGACUAUUCCUCACAUGAGGAUCACCCAUGUAGAAGGCUGUCCUAUCG | 16.9 | 58.1 | – | –
CAGCGAUAGCUGAACAAUCUAUCACAGGAUAUUCAUGAAACAUGAGGAUCACCCAUGUGAAAUUGGGAGAAGGGUGAUAGAUUG | – | – | 12.7 | 5.36
GUCAUGUGAGGAUAUGUAGCCACGAAAUCUUGUAGAGGCAGACAGAAGGCACAUGAGGAUCACCCAUGUGUUUU | 31.6 | 258 | – | –
GGAUAGGACAGAGGAUAUACGUGCUAGACAUACUAGCAAAAUUUCCUCACAUGAGGAUCACCCAUGUAGAAGGCUGUCCUAUCG | 18.7 | 440 | – | –
CUCUUCUCUGAGGAUAUUUUAUGUGUGGACGUGAAAGAAGGCAGUACAUGAGGAUCACCCAUGUGUCCCUCUGU | 126 | 216 | – | –
UGUCGGAGCAGAGGAUAUACAUGAGGAUCACCCAUGUAAAUGAAAGAUAGCUCGAAACGAGCAAAGUAGAAGGCUGCUCCGACA | 14.9 | 24.7 | – | –
UUGUUGUGUGUAGGAUAUGCGUGUUAUUAUUAUGCAGAAGGACAUGAGGAUCACCCAUGUGUAUUGUUAUUAUAUAUUAUAUAU | 21.4 | 22.5 | – | –
GGAGACCUCACAGGAUAUGCUGGACUUUGUCCAGCAGAAGGGUGAAAACAUGAGGAUCACCCAUGUAUGGUCUCCAAAUUUAAC | – | – | 182 | 13.6
CGCUGUCACGCAGGAUAUGCAUUGGAUUACAAUGCAGAAGGGCGAUUACAUGAGGAUCACCCAUGUGUCGACAGUGAAGAAGAG | – | – | – | 43
AACAGUAGAGGAUAUACAUGAGGAUCACCCAUGUGAUAAUUACGUGGCGUACCACGAUGUAGAAGGCUACUGGA | 144 | 36.2 | – | –
